In the library only some 2% were active in any assay of this set; here they are far more common.
core dimer inh: HCV core protein dimerization inhibition. TR-FRET GST/Flag-core106 dimerization, 1536-well. inhibition, % at 5 µM. 300,000 compounds, 0.33% hits. AID 1899;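 active = inhibition above the mean of all tested compounds plus 3 SD, set per screening campaign, cut at about 45% in these data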
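Assay system: GST-tagged and Flag-tagged HCV core protein residues 1-106 / Times: compound-protein-antibody incubation 4 h at 22.5 °C / Signal: time-resolved FRET, ex 340 nm, em 617 and 671 nm / Evaluation: % inhibition based on acceptor/donor emission ratio / Benchmarks: wells lacking GST-core106 and wells with excess unlabelled core106 / Repeats: singlicate, one well per compound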
DNA FID counter: counter-screen for HCV NS3 helicase inhibitors: DNA intercalator displacement; DNA fluorescent intercalator displacement, fluorescence; 290,000 compounds, 0.17% hits; inhibition, % at 7.9 µM; in the data active = inhibition above about 37%;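 note: 0% = vehicle and 100% = reference compound; higher means more ethidium bromide displaced from hairpin DNA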
MLLE-PAM2 inh: blocks PAM2 peptide binding to the PABP1 MLLE domain; GST-MLLE / FITC-PAM2 fluorescence polarization; inhibition, % at 20 µM; 360,000 compounds, 0.36% hits; AID 588489; in the data active = inhibition above about 35%, passing the limit was not always enough;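 note: plate controls were DMSO wells with GST-MLLE for no effect and wells lacking GST-MLLE protein for full effect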
Target sequence (P11940 whole entry, looked up, the tested form may be a part): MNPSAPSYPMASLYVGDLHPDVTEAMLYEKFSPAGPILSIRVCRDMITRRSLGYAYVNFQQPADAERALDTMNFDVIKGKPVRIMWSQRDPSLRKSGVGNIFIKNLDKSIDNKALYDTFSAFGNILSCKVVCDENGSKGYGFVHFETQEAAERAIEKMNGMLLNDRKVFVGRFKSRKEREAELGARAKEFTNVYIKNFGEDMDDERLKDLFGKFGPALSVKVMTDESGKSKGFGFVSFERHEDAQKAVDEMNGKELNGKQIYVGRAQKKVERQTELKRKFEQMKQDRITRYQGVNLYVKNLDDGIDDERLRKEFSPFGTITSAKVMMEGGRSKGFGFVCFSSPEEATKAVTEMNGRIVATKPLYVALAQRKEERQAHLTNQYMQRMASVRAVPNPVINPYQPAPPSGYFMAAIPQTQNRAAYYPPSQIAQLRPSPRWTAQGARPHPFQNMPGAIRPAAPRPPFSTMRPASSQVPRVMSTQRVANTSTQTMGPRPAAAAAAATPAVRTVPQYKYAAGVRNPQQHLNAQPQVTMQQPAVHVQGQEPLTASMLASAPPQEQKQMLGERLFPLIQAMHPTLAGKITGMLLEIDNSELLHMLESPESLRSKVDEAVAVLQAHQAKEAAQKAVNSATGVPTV
NS3 helicase inh: inhibitors of Hepatitis C virus NS3 helicase | NS3 helicase DNA unwinding, Cy5 molecular beacon fluorescence | inhibition, % at 10.9 µM | 290,000 compounds, 0.56% hits | AID 1800;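 active = inhibition above the mean of all tested compounds plus 3 SD, set per campaign, cut at about 35% in these data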;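 note: 0% = DMSO wells and 100% = thioflavine S control wells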
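System: NS3 helicase fragment of HCV / Schedule: 1 h at 25 °C / Control set: DMSO alone as 0% and 110 µM thioflavine S as 100% / Reagent: Cy5/quencher beacon DNA duplex and ATP to start / Technique: Cy5 fluorescence / Replication: singlicate / Evaluation: % inhibition of end-to-start signal ratio versus controls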
PABP polyA inh: PABP-poly(A) binding inhibition. P11940. PABP-poly(A) RNA binding, fluorescence polarization. inhibition, % at 35 µM. 290,000 compounds, 1% hits. AID 2014;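 note: calls also rest on retests at 20 µM and on dose response follow-up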
eIF4H FP inh: inhibitors of RNA binding by human eIF4H | inhibition, % at 35 µM | Q15056 | eIF4H fluorescence polarization binding assay | AID 2012 | 290,000 compounds, 0.94% hits;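 note: calls also rest on retests at 20 µM and on dose response follow-up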
* = called active by the depositor; ? = inconclusive; · = no result shown; + = active, no number. Unless noted, the rule behind the calls is not given here.

SMILES	core dimer inh	DNA FID counter	MLLE-PAM2 inh	NS3 helicase inh	PABP polyA inh	eIF4H FP inh
Cc1cc2cc(CNC(=S)Nc3ccc(OC(F)F)cc3)ccc2n1C	-93	-1	39*	-46	+	75*
CC1CCCN(C(=O)c2ccc3c(=O)n4nc(Nc5ccccc5)sc4nc3c2)C1 (stereo unspecified)	·	·	-4	·	·	·
COc1ccc2c3c(ccc2c1)C(=O)/C(=C/O)CC3	·	·	43*	·	·	·
Cc1ccc(C2Nc3cccc4cccc(c34)N2)s1	9	-2	12	-6	24*	103
Cc1cc(-c2csc(NC(=O)c3ccc(=O)[nH]c3)n2)c(C)n1Cc1ccco1	49*	-12	-22	20	?	?
COc1ccc(NC(=O)Nc2ccc([N+](=O)[O-])cc2)cn1	12	10	58*	3	51*	82*
COc1ccc(CC(=O)OCC(=O)Nc2ccc3[nH]c(=O)[nH]c3c2)cc1OC	·	·	-73	·	·	·
Nc1cccc2nc3ccccc3cc12	-2	45*	11	24	-1	4
CN(C)c1ccc2nc3ccc(=O)cc-3sc2c1	·	·	-12	·	·	·
O=C(C[n+]1cc(-c2ccccc2)n2c1CCCCC2)c1ccc(Br)cc1	-3	42*	7	-43	-16	-7
COc1ccccc1/C=c1\sc2nc(-c3ccccc3OC)nn2c1=O	4	-38	12	24	4	-10
CC(c1nnc(SCC(=O)c2c(N)n(C3CC3)c(=O)[nH]c2=O)n1-c1ccc(F)cc1)N(C)C (stereo unspecified)	·	·	5	·	·	·
Cc1cc(/C=N/NC(=O)c2cccc(N(C)C)c2)c(C)n1-c1cc(C(=O)O)cc(C(=O)O)c1	·	-28	8	25	5	78
Cc1cc2ccccc2n1CCNC(=O)C1CC1	-4	-10	20	-21	50*	112
N#C/C(=C\c1ccc(-c2ccccc2C(=O)O)o1)c1nc2ccccc2[nH]1	-34	-24	-126	23	49*	79
NC(=S)n1[nH]c(-c2ccc([N+](=O)[O-])cc2)c(N=Nc2cccc([N+](=O)[O-])c2)c1=O	·	-9	42*	21	·	·
N#C[C@@H]1[C@@H]2C(=O)N(c3ccc4c(c3)OCCO4)C(=O)[C@@H]2C2c3ccccc3C=CN21 (stereo partly specified)	52*	-15	·	18	-14	40
CC(C)CN1CCNC(=O)C1CC(=O)NCCCN1CCCc2ccccc21 (stereo unspecified)	2	5	11	-4	52*	16
CCCC(=O)Nc1ccc(Cl)c(NC(=O)c2ccc([N+](=O)[O-])cc2Cl)c1	0	5	11	-2	-10	-4
COc1ccc(C2CC(c3cccs3)=NN2C(=O)CSc2nc(=O)n3ccc(C)cc3n2)cc1 (stereo unspecified)	48*	·	-21	·	·	·
COCc1cccc(-c2csc(C(O)c3cccc(OC)c3)n2)c1 (stereo unspecified)	·	·	0	·	·	·
CCc1c(O)cc(=O)n(-c2ccccc2)c1-c1ccccc1	55*	-24	-10	14	-1	21
COc1ccc(CN(C)S(=O)(=O)c2ccc3c(c2)OCCO3)cc1	12	-16	-7	-4	-10	-7
Nc1c(Cl)ncnc1N1CCCC1	-3	8	3	-6	3	5
COc1ccccc1CNC(=O)c1cnccn1	5	-2	-6	-5	3.6*	54
SMILES	core dimer inh	DNA FID counter	MLLE-PAM2 inh	NS3 helicase inh	PABP polyA inh	eIF4H FP inh
Cc1cccc(N2CC(C(=O)Nc3nnc(SCC(=O)NCC4CCCO4)s3)CC2=O)c1 (stereo unspecified)	65*	-38	-52	20	14	26
CC(C)C1Nc2ccc(C(=O)O)cc2C2C=CCC21 (stereo unspecified)	-3	-17	29	36	66	96*
S=c1nc(Cc2ccccc2)[nH]c2ccccc12	38	-5	15	-4	4	10
CCN(CC)C(=S)NC(=O)c1ccc(OC)c(Br)c1	-6	-6	35	12	4	4
CC[C@@]1(O)C(=O)OCc2c1cc1n(c2=O)Cc2cc3c(CN(C)C)c(O)ccc3nc2-1	6	·	199	·	·	·
CC1(OC(=O)C2CCCC2)C(=O)C=C2C=C(c3ccsc3)N(CCN3CCOCC3)C=C2C1=O (stereo unspecified)	·	·	·	·	41*	101
O=C1CCn2c1c(O)c1ccccc1c2=O	·	·	45*	·	·	·
COc1ccc(NC(=O)N(C)C[C@H]2OCc3cn(nn3)CCCC(=O)N([C@@H](C)CO)C[C@@H]2C)cc1	·	·	-5	·	·	·
Cc1nnc2n(Cc3ccccc3)c(=O)c3c4c(sc3n12)CN(Cc1ccccc1)CC4	·	·	·	·	0	4
O=C(O)c1ccc(-n2cccc2/C=N\NC(=O)c2cc3cc(Br)ccc3o2)cc1	11	-27	-7	23	80*	86*
O=C(Oc1ccccc1)c1ccc(-n2cnnn2)cc1	-6	-1	-11	-1	0	12
O=C(COc1ccccc1)Nc1ccc(-c2nnc(-c3ccco3)o2)cc1	52*	4	0	-1	-4	-1
Nc1c2ccccc2nc2ccccc12	6	51*	-10	25	-2	5
O=S1(=O)CCN(Cc2cccnc2)CC1	·	·	2	·	·	·
CC(=O)N(c1nc(CCl)cs1)c1ccc(C)cc1C	3	-3	7	-5	-4	-4
O=c1[nH]nnc2cc(Cl)ccc12	·	·	-10	·	·	·
O=C1c2ccccc2-c2onc3ccc(NCCCn4ccnc4)c1c23	-97	69*	·	35	120	127
N/C(Cc1nc2ccccc2s1)=N\O	0	2	-34	13	-11	12
COc1cc(C2C(C(C)=O)=C(O)C(=O)N2Cc2ccccc2)ccc1O (stereo unspecified)	·	-7	-5	10	9	5
O=C(COc1ccccc1)Nc1nnc(S(=O)(=O)N2CCCCCC2)s1	-9	-25	7	4	-2	3
O=c1cc(CSc2nnnn2-c2ccccc2)nc2scc(-c3ccccc3)n12	60*	-14	-29	10	9	13
CCCc1cc(=O)[nH]c(SCC(=O)Nc2nonc2N)n1	1	-2	41*	2	6	4
N#Cc1c(C(F)(F)F)cc(-c2ccccc2)nc1SCC(=O)Nc1sc2c(c1C#N)CCC2	19	-2	0	9	56*	72
COc1ccc(N(CCN2C(=O)c3ccccc3C2=O)C(=O)c2cccc([N+](=O)[O-])c2)cc1	0	-21	-9	-23	72*	+
CC(NC(=O)c1noc2c1CCCC2)c1ccccc1 (stereo unspecified)	4	1	-7	-2	-4	-10
CCOC(=O)C1(C)CCCCCN1C(=O)c1ccc(C(=O)OC)cc1 (stereo unspecified)	·	·	4	·	·	·

Source: PubChem
